Laboratory results as given in ChEMBL document CHEMBL1142087 (Antimicrob Agents Chemother, 2007).

Tests used:
[1] = Cytotoxicity against MDCK cells; type: cell-based, Canis lupus familiaris; conditions: dog
Method in brief: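 MDCK cells in MEM were exposed to eight test concentrations in half-log10 steps at 37°C. Untreated toxicity and normal-medium controls were included. CC50 was taken as the 50% cytotoxic concentration. Results are from two to five experiments.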

[2] = system: Mus musculus; assay: Effect on weight change in BALB/c mouse at 100 mg/kg/day, po qid measured after 18 hrs of final treatment; type: ADME, organism-based; design: route oral; conditions: in vivo
Method in brief: (§1)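 Uninfected toxicity-control BALB/c mice, 3 per dose, were dosed orally on the same schedule as infected groups. Each mouse was weighed before treatment and 18 h after the last dose. Weight change is the difference. Mice were watched for overt toxicity and death for 21 days.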

[3] = system: Mus musculus; assay: Effect on weight change in BALB/c mouse at 33 mg/kg/day, po qid measured after 18 hrs of final treatment; type: ADME, organism-based; design: route oral; conditions: in vivo; method in brief: as §1
[4] = system: Mus musculus; assay: Toxicity in BALB/c mouse assessed as survival at 300 mg/kg/day, po once daily; type: organism-based; design: route oral; conditions: in vivo
Method in brief: (§2)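 Uninfected female BALB/c toxicity controls (18–21 g), 3 mice per dose, were run in parallel with the infection studies and received 5-day oral treatment. Body weight was taken before treatment and 18 h after the last dose.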

[5] = system: Mus musculus; assay: Toxicity in BALB/c mouse assessed as survival at 100 mg/kg/day, po once daily; type: organism-based; design: route oral; conditions: in vivo; method in brief: as §2
[6] = system: Mus musculus; assay: Toxicity in BALB/c mouse assessed as survival at 30 mg/kg/day, po once daily; type: organism-based; design: route oral; conditions: in vivo; method in brief: as §2
[7] = system: Mus musculus; assay: Toxicity in BALB/c mouse assessed as survival at 10 mg/kg/day, po once daily; type: organism-based; design: route oral; conditions: in vivo; method in brief: as §2
[8] = system: Mus musculus; assay: Toxicity in BALB/c mouse assessed as survival at 3 mg/kg/day, po once daily; type: organism-based; design: route oral; conditions: in vivo; method in brief: as §2
[9] = system: Mus musculus; assay: Effect on weight change in BALB/c mouse at 300 mg/kg/day, po once daily for 5 days measured after 18 hrs of final treatment; type: ADME, organism-based; design: route oral; conditions: in vivo; method in brief: as §1
[10] = system: Mus musculus; assay: Effect on weight change in BALB/c mouse at 100 mg/kg/day, po once daily for 5 days measured after 18 hrs of final treatment; type: ADME, organism-based; design: route oral; conditions: in vivo; method in brief: as §1
[11] = system: Mus musculus; assay: Effect on weight change in BALB/c mouse at 30 mg/kg/day, po once daily for 5 days measured after 18 hrs of final treatment; type: ADME, organism-based; design: route oral; conditions: in vivo; method in brief: as §1
[12] = system: Mus musculus; assay: Effect on weight change in BALB/c mouse at 10 mg/kg/day, po once daily for 5 days measured after 18 hrs of final treatment; type: ADME, organism-based; design: route oral; conditions: in vivo; method in brief: as §1
[13] = system: Mus musculus; assay: Effect on weight change in BALB/c mouse at 3 mg/kg/day, po once daily for 5 days measured after 18 hrs of final treatment; type: ADME, organism-based; design: route oral; conditions: in vivo; method in brief: as §1
[14] = system: Mus musculus; assay: Toxicity in BALB/c mouse assessed as survival at 300 mg/kg/day, po qid for 5 days; type: organism-based; design: route oral; conditions: in vivo, 120 h; method in brief: as §2
[15] = system: Mus musculus; assay: Toxicity in BALB/c mouse assessed as survival at 100 mg/kg/day, po qid for 5 days; type: organism-based; design: route oral; conditions: in vivo, 120 h; method in brief: as §2
[16] = system: Mus musculus; assay: Toxicity in BALB/c mouse assessed as survival at 33 mg/kg/day, po qid for 5 days; type: organism-based; design: route oral; conditions: in vivo, 120 h; method in brief: as §2
[17] = system: Mus musculus; assay: Effect on weight change in BALB/c mouse at 300 mg/kg/day, po qid measured after 18 hrs of final treatment; type: ADME, organism-based; design: route oral; conditions: in vivo; method in brief: as §1
[18] = system: Mus musculus; assay: Toxicity in BALB/c mouse assessed as survival at 300 mg/kg/day, po twice daily; type: organism-based; design: route oral; conditions: in vivo; method in brief: as §2
[19] = system: Mus musculus; assay: Toxicity in BALB/c mouse assessed as survival at 100 mg/kg/day, po twice daily; type: organism-based; design: route oral; conditions: in vivo; method in brief: as §2
[20] = system: Mus musculus; assay: Toxicity in BALB/c mouse assessed as survival at 30 mg/kg/day, po twice daily; type: organism-based; design: route oral; conditions: in vivo; method in brief: as §2
[21] = system: Mus musculus; assay: Toxicity in BALB/c mouse assessed as survival at 10 mg/kg/day, po twice daily; type: organism-based; design: route oral; conditions: in vivo; method in brief: as §2
[22] = system: Mus musculus; assay: Toxicity in BALB/c mouse assessed as survival at 3 mg/kg/day, po twice daily; type: organism-based; design: route oral; conditions: in vivo; method in brief: as §2
[23] = system: Mus musculus; assay: Effect on weight change in BALB/c mouse at 300 mg/kg/day, po twice daily for 5 days measured after 18 hrs of final treatment; type: ADME, organism-based; design: route oral; conditions: in vivo; method in brief: as §1
[24] = system: Mus musculus; assay: Effect on weight change in BALB/c mouse at 100 mg/kg/day, po twice daily for 5 days measured after 18 hrs of final treatment; type: ADME, organism-based; design: route oral; conditions: in vivo; method in brief: as §1
[25] = system: Mus musculus; assay: Effect on weight change in BALB/c mouse at 30 mg/kg/day, po twice daily for 5 days measured after 18 hrs of final treatment; type: ADME, organism-based; design: route oral; conditions: in vivo; method in brief: as §1
[26] = system: Mus musculus; assay: Effect on weight change in BALB/c mouse at 10 mg/kg/day, po twice daily for 5 days measured after 18 hrs of final treatment; type: ADME, organism-based; design: route oral; conditions: in vivo; method in brief: as §1
[27] = system: Mus musculus; assay: Effect on weight change in BALB/c mouse at 3 mg/kg/day, po twice daily for 5 days measured after 18 hrs of final treatment; type: ADME, organism-based; design: route oral; conditions: in vivo; method in brief: as §1
[28] = system: Influenza A virus; assay: Inhibition of influenza A virus (A/duck/Minnesota/1525/1981 (H5N1)) replication in MDCK cells by virus yield reduction assay; type: functional
[29] = system: Influenza A virus; assay: Inhibition of Influenza A virus (A/gull/Pennsylvania/4175/83 (H5N1)) replication in MDCK cells by virus yield reduction assay; type: functional

Work on `NC(=O)c1nc(F)c[nH]c1=O` [FAVIPIRAVIR] yielded a CC50 [1] greater than 0.641 mM, an Activity [2] of 1.1 g and an Activity [3] of 0.2 g. For the same compound, the Activity [4] was “Non-toxic”, the Activity [5] was “Non-toxic” and the Activity [6] was “Non-toxic”. For the same compound, the Activity [7] was “Non-toxic”, the Activity [8] was “Non-toxic” and the Activity [9] was 0.4 g. It also gave an Activity [10] of 0.4 g, an Activity [11] of 0.7 g and an Activity [12] of 0.6 g. For the same compound, the Activity [13] was 0.3 g, the Activity [14] was “Non-toxic” and the Activity [15] was “Non-toxic”. For the same compound, the Activity [16] was “Non-toxic”, the Activity [17] was 0.6 g and the Activity [18] was “Non-toxic”. The Activity [19] was “Non-toxic”, the Activity [20] was “Non-toxic” and the Activity [21] was “Non-toxic”. For the same compound, the Activity [22] was “Non-toxic”, the Activity [23] was 0.2 g and the Activity [24] was 1 g. For the same compound, the Activity [25] was 0.1 g, the Activity [26] was 0.1 g and the Activity [27] was 0.8 g.

With `NC(=O)c1ncn([C@@H]2O[C@H](CO)[C@@H](O)[C@H]2O)n1` [RIBAVIRIN] the EC90 [28] was 20.1 µM, the EC90 [29] was 32 µM and the CC50 [1] was 2.34 mM.

With `CC(=O)N[C@H]1[C@H]([C@H](O)[C@H](O)CO)OC(C(=O)O)=C[C@@H]1NC(=N)N` [ZANAMIVIR] the EC90 [28] was 0.96 µM, the EC90 [29] was 1.23 µM and the CC50 [1] was greater than 3.61 mM.
